# Assay results as given in ChEMBL document CHEMBL1156469 (2007).
# Active and inactive are the calls of the source. No cut-off for these calls is given here.
# Tests used:
# Osteoblast [1] = assay: Effect on runt related transcription factor 2 gene expression in rat primary osteoblast cells assessed as expression ratio of treated to untreated control by microarray analysis; format: functional
# Method in brief: (§1)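 Resveratrol-treated and vehicle-treated primary osteoblasts were profiled on a mouse osteogenesis-focused cDNA array (GEArray Q series) built to track gene expression during osteogenic differentiation. Each gene's signal in treated cells was expressed as a ratio to untreated control.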
# Osteoblast [2] = assay: Effect on procollagen 6 alpha 1 gene expression in rat primary osteoblast cells assessed as expression ratio of treated to untreated control by microarray analysis; format: functional; method in brief: as §1
# Osteoblast [3] = assay: Inhibition of antiapoptotic activity in rat primary osteoblast cells at 1 uM after 48 hrs in presence of noggin; format: functional, cell-based
# Osteoblast [4] = assay: Increase in bone morphogenetic protein 2 gene expression in rat primary osteoblast cells assessed as expression ratio of treated to untreated control by microarray analysis; format: functional
# Method in brief: (§2)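 GEArray Q series Mouse Osteogenesis cDNA array profiling osteogenic-differentiation genes in treated versus vehicle-treated primary osteoblasts.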
# Osteoblast [5] = assay: Increase in BMP2 levels in rat primary osteoblast cells at 1 uM after 48 hrs by ELISA; format: functional, cell-based
# Method in brief: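 Culture medium collected after 48 h treatment at indicated concentrations; BMP-2 sandwich ELISA, 2 h room temperature incubation, HRP-streptavidin with TMB, absorbance at 450 nm; expressed as percent change versus untreated control.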
# [6] = target: T1, Alkaline phosphatase (Mus musculus) (UniProt Q9EQ79); assay: Inhibition of induction of ALP activity in mouse MC3T3-E1 cells at 1 uM after 48 hrs in presence of noggin; format: cell-based
# T1 sequence (whole entry): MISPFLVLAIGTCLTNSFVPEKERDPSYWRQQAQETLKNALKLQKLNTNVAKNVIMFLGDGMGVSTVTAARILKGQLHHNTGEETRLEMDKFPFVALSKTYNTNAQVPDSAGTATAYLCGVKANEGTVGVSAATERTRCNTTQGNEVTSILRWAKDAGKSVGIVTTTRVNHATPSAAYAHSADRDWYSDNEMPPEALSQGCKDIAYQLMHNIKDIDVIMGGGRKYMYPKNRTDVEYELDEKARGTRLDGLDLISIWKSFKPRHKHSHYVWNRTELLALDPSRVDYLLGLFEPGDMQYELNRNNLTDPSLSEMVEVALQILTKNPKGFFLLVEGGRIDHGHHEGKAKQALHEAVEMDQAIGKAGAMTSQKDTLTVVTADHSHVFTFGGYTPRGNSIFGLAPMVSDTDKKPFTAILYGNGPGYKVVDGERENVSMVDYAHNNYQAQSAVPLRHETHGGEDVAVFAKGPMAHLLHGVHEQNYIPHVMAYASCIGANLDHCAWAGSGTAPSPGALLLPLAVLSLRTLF
# MC3T3-E1 [7] = assay: Reversal of induction in ER.DNA complex in mouse MC3T3-E1 cells at 1 uM by RT-PCR in presence of tamoxifen; format: functional, cell-based
# Method in brief: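 BMP-2 promoter quantified by real-time PCR (45 cycles, 61 °C anneal), reported as IP-to-input Ct ratio. DN-Src by 3 μg vector, PP2 at 10 μM; ICI182780 and tamoxifen at indicated concentrations.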
# Osteoblast [8] = assay: Effect on matrix metalloprotease 9 gene expression in rat primary osteoblast cells assessed as expression ratio of treated to untreated control by microarray analysis; format: functional; method in brief: as §1
# Osteoblast [9] = assay: Effect on integrin beta 1 gene expression in rat primary osteoblast cells assessed as expression ratio of treated to untreated control by microarray analysis; format: functional; method in brief: as §1
# Osteoblast [10] = assay: Effect on procollagen 1 alpha 2 gene expression in rat primary osteoblast cells assessed as expression ratio of treated to untreated control by microarray analysis; format: functional; method in brief: as §1
# Osteoblast [11] = assay: Effect on vascular endothelial growth factor A gene expression in rat primary osteoblast cells assessed as expression ratio of treated to untreated control by microarray analysis; format: functional; method in brief: as §2
# [12] = target: RAC-alpha serine/threonine-protein kinase (Homo sapiens) (UniProt P31749); assay: Inhibition of IGF-induced Akt phosphorylation in human MDA-MB-231 cells by Western blot; format: cell-based
# Method in brief: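 MDA-MB-231 cells, control or treated, stimulated with or without IGF; lysates analyzed by Western blot for Akt phosphorylation.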
# Osteoblast [13] = assay: Effect on bone morphogenetic protein 1 gene expression in rat primary osteoblast cells assessed as expression ratio of treated to untreated control by microarray analysis; format: functional
# MC3T3-E1 [14] = assay: Inhibition of antiapoptotic activity in mouse MC3T3-E1 cells at 1 uM after 48 hrs in presence of BMP2-specific neutralizing antibody; format: functional, cell-based
# Osteoblast [15] = assay: Effect on integrin alpha 2b gene expression in rat primary osteoblast cells assessed as expression ratio of treated to untreated control by microarray analysis; format: functional; method in brief: as §1
# Osteoblast [16] = assay: Effect on procollagen 18alpha 1 gene expression in rat primary osteoblast cells assessed as expression ratio of treated to untreated control by microarray analysis; format: functional; method in brief: as §1
# Osteoblast [17] = assay: Inhibition of TNF-alpha-induced apoptosis in rat primary osteoblast cells after 24 hrs by flow cytometry; format: functional, cell-based
# Method in brief: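 Cells washed in PBS, held 30 min in 0.5% Triton X-100/PBS/0.05% RNase A, then propidium iodide (50 μg/ml) added and kept on ice 15–30 min. Apoptosis is the hypodiploid fraction below the G0/G1 peak, by flow cytometry. Run in triplicate and repeated on three occasions.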
# MCF7 = assay: Antiproliferative activity against human MCF7 cells at 1 uM by flow cytometry; format: functional, cell-based
# Method in brief: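 Proliferation was measured by DNA flow cytometry. Incubations were run in triplicate across three separate experiments, and values are means ± S.D.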
# [18] = target: T2, Estrogen receptor (Mus musculus) (UniProt P19785); assay: Reversal of increase in DNA-binding activity of ERalpha in nuclear extracts of mouse MC3T3-E1 cells by electrophoretic mobility shift assays in presence of PP2; format: cell-based
# T2 sequence (whole entry): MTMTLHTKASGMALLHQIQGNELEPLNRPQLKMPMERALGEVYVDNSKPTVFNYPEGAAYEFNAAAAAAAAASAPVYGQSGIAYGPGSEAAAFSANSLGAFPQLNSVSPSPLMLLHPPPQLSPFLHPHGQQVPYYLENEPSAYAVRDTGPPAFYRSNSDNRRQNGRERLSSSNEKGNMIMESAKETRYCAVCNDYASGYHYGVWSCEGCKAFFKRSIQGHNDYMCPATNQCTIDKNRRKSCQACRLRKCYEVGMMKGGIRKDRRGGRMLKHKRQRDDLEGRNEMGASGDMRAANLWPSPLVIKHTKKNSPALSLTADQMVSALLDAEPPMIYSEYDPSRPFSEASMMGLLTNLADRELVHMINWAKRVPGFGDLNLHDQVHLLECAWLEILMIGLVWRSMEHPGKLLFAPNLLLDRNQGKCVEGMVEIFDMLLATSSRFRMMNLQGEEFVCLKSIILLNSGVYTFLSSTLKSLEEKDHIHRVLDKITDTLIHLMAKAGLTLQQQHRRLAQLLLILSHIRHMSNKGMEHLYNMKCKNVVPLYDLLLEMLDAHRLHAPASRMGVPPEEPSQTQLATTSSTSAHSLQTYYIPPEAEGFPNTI
# Method in brief: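 Nuclear extracts of MC3T3-E1 cells. ER-binding probe [α-32P]dCTP end-labeled, 20-min binding at room temperature, 5-fold unlabeled competitor where used. Complexes resolved on 5% nondenaturing PAGE in Tris-borate-EDTA pH 8.3, then autoradiography.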
# Chain of RAC-alpha serine/threonine-protein kinase (Homo sapiens) (P31749 whole entry): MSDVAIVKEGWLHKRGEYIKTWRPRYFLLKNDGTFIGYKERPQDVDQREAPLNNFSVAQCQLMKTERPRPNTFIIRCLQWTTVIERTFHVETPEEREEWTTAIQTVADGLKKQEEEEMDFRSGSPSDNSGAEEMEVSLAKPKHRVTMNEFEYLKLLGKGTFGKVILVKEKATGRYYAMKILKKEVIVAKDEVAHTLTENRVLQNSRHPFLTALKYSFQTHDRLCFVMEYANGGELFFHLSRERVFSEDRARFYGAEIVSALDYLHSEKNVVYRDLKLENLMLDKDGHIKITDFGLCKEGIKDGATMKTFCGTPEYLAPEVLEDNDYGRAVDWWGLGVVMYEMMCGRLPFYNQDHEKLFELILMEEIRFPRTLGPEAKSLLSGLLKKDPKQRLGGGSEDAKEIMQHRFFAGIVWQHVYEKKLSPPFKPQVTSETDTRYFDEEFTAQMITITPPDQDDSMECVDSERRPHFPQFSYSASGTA
smiles,measurement,setting,value
Oc1ccc(/C=C/c2cc(O)cc(O)c2)cc1 [RESVERATROL],Ratio,Osteoblast [1],3.26
same,Ratio,Osteoblast [2],2.35
same,Activity,Osteoblast [3],Active
same,Ratio,Osteoblast [4],12.75
same,Activity,Osteoblast [5],Dose-dependent effect
same,Activity,[6],Active
same,Activity,MC3T3-E1 [7],Dose-dependent effect
same,Ratio,Osteoblast [8],0.43
same,Ratio,Osteoblast [9],2.97
same,Ratio,Osteoblast [10],8.24
same,Ratio,Osteoblast [11],0.44
same,Activity,[12],Active
same,Ratio,Osteoblast [13],1.5
same,Activity,MC3T3-E1 [14],Active
same,Ratio,Osteoblast [15],0.57
same,Ratio,Osteoblast [16],3.16
same,Activity,Osteoblast [17],Active
same,Activity,MCF7,Active
same,Activity,[18],Active
